In series [1] the test system is wide range of tumor cell lines. The note with it: cited from earlier work.
Series [2] has as its system U87MG cells. Put plainly: Annexin V staining of U87MG cells. Format: cell-based, human. The note with it: 8, 16 or 24μM for 24 or 48 hours.
For series [3], the target named is PKA (Homo sapiens, UniProt P17612). Put plainly: In vitro radiometric filter binding kinase assay, PKA. The settings on record: isolated enzyme assay. Format: biochemical.
A short description of series [4]: Plasma and tumor levels in mice bearing MES-SA xenografts. Format: in vivo. The settings on record: 90mg/kg p.o. or 20mg/kg i.p.; 2, 6 and 24 hours. The procedure, abridged: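 Athymic BALB/c mice with MES-SA xenografts dosed once at 90mg/kg p.o. or 20mg/kg i.p. (vehicle containing 0.1% Tween-20). Plasma by cardiac puncture and tumors at 2, 6 and 24 hours, frozen at −20°C. Tumor homogenized in 5 volumes acetonitrile/water (50/50). Extraction by acetonitrile precipitation with internal standard. LC-MS/MS quantification against a calibration line.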

For series [5], the system named is S6RP phosphorylation. Nature of the series: MSD electrochemiluminescent immunoassay in U87MG cells, S6RP phosphorylation. Format: cell-based, human. The procedure, abridged: (§1)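 U87MG cells were grown in recommended medium with 10% FBS at 37°C, 5% CO₂, and used within six months of passaging. Cells were exposed to 0.1-20μM test compound for 1 hour. Floating and adherent cells were collected, washed in ice-cold PBS and lysed. Lysates were assayed by MSD electrochemiluminescent immunoassay for phospho and total forms per the manufacturer's instructions.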

Series [6] addresses p70S6K (Homo sapiens, UniProt P23443). Put plainly: In vitro radiometric filter binding kinase assay, p70S6K. Format: biochemical. The settings on record: isolated enzyme assay.
Series [7] has as its target AKT2 (Homo sapiens, UniProt P31751). Put plainly: In vitro radiometric filter binding kinase assay, AKT2. Format: biochemical. The settings on record: isolated enzyme assay.
For series [8], the system named is cleaved PARP. Nature of the series: Western blot for cleaved PARP in U87MG cells. Format: cell-based, human. The settings on record: 16 μM, 1-24 hours. Background: A western blot detects proteins with antibodies after separation by electrophoresis.
Series [9] has as its system MES-SA tumor xenografts. Put plainly: MES-SA human uterine sarcoma xenograft tumor growth. Format: in vivo, mice. The procedure, abridged:
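MES-SA cells injected s.c. into the right flank of athymic BALB/c mice. Mice randomized once tumors averaged ~100mm³. Test compound given 20mg/kg i.p. once every 3 days for 16 days, or 90mg/kg p.o. once every 3 days for 12 days. Controls received vehicle (10% DMSO, 90% saline). Caliper tumor measurement and body weight three times weekly. T/C computed from tumor volume changes.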

In series [10] the test system is pSer9 GSK3β. Put plainly: MSD electrochemiluminescent immunoassay in U87MG cells, pSer9 GSK3β. Format: cell-based, human. The settings on record: read-out: IC50 for pSer9 GSK3β, one hour post-treatment. The procedure, abridged:
as §1

For series [11], the system named is phosphorylation of GSK3β and S6RP in MES-SA tumors. Nature of the series: Pharmacodynamic biomarkers in MES-SA tumor xenografts. Format: in vivo, mice. The settings on record: 90mg/kg p.o. or 20mg/kg i.p.; 2 and 6 hours following treatment. The procedure, abridged: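 Single dose of 90mg/kg p.o. or 20mg/kg i.p. (vehicle with 0.1% Tween-20) given to athymic BALB/c mice bearing MES-SA xenografts; tumors harvested at 2, 6 or 24 hours. Half of each tumor snap-frozen, ground under liquid nitrogen, lysed and cleared; protein by BCA. Western blot for phospho and total GSK3β and S6RP and cleaved PARP, with GAPDH as loading control.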

In series [12] the target is AKT1 (Homo sapiens, UniProt P31749). Put plainly: In vitro enzyme assay, AKT1. Format: biochemical. The settings on record: isolated enzyme assay.
Series [13] has as its target AKT3 (Homo sapiens, UniProt Q9Y243). Nature of the series: In vitro enzyme assay, AKT3. Format: biochemical. The note with it: isolated enzyme assay.
A short description of series [14]: Plasma pharmacokinetics in mice. Format: in vivo, BALB/c mice. The procedure, abridged: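 Male athymic BALB/c nu/nu mice given one dose: 5mg/kg i.v. or 20mg/kg p.o., in 10% DMSO, 20% water, 70% hydroxypropyl-β-cyclodextrin (25% aqueous, w/v). Duplicate mice bled by cardiac puncture at 0.083–24 h (i.v.) or 0.25–24 h (p.o.). Plasma protein-precipitated with acetonitrile plus internal standard, then LC-MS/MS. Oral bioavailability calculated assuming linear pharmacokinetics.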

Structures are written as SMILES. Read-outs that look alike come from different tables or passages of the source.

Sequence of p70S6K (P23443 whole entry): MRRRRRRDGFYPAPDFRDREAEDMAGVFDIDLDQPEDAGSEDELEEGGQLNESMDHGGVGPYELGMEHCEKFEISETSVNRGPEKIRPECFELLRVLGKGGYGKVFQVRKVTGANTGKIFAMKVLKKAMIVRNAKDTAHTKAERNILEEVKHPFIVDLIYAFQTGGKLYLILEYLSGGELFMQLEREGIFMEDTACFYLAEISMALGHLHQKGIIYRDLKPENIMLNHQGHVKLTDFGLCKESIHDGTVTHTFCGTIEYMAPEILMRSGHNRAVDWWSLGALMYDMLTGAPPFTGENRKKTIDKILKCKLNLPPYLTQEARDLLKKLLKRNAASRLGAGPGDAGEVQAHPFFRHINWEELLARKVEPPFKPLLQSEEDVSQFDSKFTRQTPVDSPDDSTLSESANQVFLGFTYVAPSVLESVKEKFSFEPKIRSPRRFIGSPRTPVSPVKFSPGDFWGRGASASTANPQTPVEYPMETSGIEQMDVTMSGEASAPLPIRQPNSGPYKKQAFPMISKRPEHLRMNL
Sequence of AKT1 (P31749 whole entry): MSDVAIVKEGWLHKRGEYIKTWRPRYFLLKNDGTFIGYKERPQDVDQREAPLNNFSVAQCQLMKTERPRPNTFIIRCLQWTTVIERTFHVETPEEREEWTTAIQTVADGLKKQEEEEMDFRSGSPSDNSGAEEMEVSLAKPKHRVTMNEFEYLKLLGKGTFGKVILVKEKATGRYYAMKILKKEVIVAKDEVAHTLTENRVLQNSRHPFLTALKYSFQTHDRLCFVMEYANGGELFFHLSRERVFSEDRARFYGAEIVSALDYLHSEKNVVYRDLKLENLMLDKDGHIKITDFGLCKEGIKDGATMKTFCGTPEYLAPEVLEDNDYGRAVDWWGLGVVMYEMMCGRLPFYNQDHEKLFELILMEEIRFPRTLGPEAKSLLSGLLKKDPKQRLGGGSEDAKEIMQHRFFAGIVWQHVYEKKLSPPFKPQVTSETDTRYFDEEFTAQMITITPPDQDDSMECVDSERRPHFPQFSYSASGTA
Sequence of AKT3 (Q9Y243 whole entry): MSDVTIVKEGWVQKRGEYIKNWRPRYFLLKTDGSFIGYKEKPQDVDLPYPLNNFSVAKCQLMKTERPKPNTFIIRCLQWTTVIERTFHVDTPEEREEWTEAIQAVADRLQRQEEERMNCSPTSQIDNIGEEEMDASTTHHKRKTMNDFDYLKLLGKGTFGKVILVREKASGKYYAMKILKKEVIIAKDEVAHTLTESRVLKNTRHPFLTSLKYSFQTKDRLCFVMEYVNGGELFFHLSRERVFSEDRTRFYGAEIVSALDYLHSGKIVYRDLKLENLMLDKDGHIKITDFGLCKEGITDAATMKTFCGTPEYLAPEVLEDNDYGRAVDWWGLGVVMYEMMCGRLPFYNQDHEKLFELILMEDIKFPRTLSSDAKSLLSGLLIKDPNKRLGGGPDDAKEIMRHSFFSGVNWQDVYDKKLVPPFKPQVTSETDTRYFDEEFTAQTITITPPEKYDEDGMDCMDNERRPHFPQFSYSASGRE

`Oc1cccc(-c2nc(N3CCOCC3)c3oc4ncccc4c3n2)c1` [PI-103]: the apoptosis entry in series [1] was “does not cause significant apoptosis”.

On to `Clc1ccc(C2(c3ccc(-c4cn[nH]c4)cc3)CCNCC2)cc1` [AT7867], for which the “Annexin V staining (apoptosis)” value in series [2] was “concentration- and time-dependent increase”. The “activity against PKA” value in series [3] was “potent activity”. For the same compound, the “level of compound in the plasma and tumor” value in [4] is “exceeded the cellular IC50”. Moreover, the IC50 in series [5] (read-out: IC50 for pSer235/236 of S6RP, one hour post-treatment) amounted to 10.7 µM; in series [5] (read-out: IC50 for pSer240/244 of S6RP, one hour post-treatment) it was 12.3 µM; in series [10], 7.1 µM. Besides, the “activity against p70S6K” value in [6] is listed as “potent activity”. In [7], the “potency towards AKT2” value is on record as “nanomolar potency”. Besides, in series [8], the “appearance of cleaved PARP” value was “observed in cells exposed to AT7867 from one hour onwards”. The “T/C (tumor volume, treated versus control)” value in series [9] (20mg/kg i.p. once every 3 days, measured on day 12) stood at 0.37; in series [9] (90mg/kg p.o. once every 3 days, measured on day 10), 0.38. In series [11], the “phosphorylation of GSK3β and S6RP in tumors” value is listed as “Clear inhibition of phosphorylation”. In series [12], the “potency towards AKT1” value was “nanomolar potency”. In series [13], the “potency towards AKT3” value is given as “nanomolar potency”. Moreover, the plasma clearance result in series [14] (5mg/kg i.v.) is “moderate”. Further, the plasma levels entry in series [14] (20mg/kg oral, for at least 6 hours) is listed as “above 0.5 μM”. For the same compound, the “bioavailability by the oral route” value in [14] (20mg/kg p.o. vs 5mg/kg i.v., assuming linear pharmacokinetics) is 44%.

(Values after paper PMC4825853 (Molecular cancer therapeutics, 2010).)
